ChEMBL document CHEMBL2062452, “Identification of Simple Compounds with Microtubule-Binding Activity That Inhibit Cancer Cell Growth with High Potency” (ACS Med Chem Lett, 2011)
Active and inactive are the calls of the source. No cut-off for these calls is given here.

What was measured:
HT-1080 [1] = assay: Induction of apoptosis in human HT1080 cells assessed as caspase activation after 24 to 48 hrs; type: functional, cell-based
[2] = Growth inhibition of human BJeLR cells after 24 hrs by alamar blue assay; type: functional, cell-based
Tubulin (Sus scrofa) = Tubulin (Sus scrofa) (UniProt P02554+P02550); assay: Inhibition of pig brain tubulin polymerization at 5 uM measured every min for 60 mins by spectrophotometry
Method in brief: (§1)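 Purified porcine brain tubulin self-polymerized into microtubules in buffer, and polymerization was followed as the rise in light scattering at 340 nm.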

HT-1080 [3] = assay: Growth inhibition of human HT1080 cells after 24 hrs by alamar blue assay; type: functional, cell-based; details: HT-1080, 24 h
HT-1080 [4] = assay: Induction of cell death in human HT1080 cells in presence of calcium channel inhibitor Co2+; type: functional, cell-based
HT-1080 [5] = assay: Induction of cell death in human HT1080 cells assessed as viability at 0.1 to 10000 nM after 24 hrs in the presence of caspase inhibitor zVAD-fmk; type: functional, cell-based
MCF-10A = assay: Growth inhibition of human MCF10A cells after 24 hrs by alamar blue assay; type: functional, cell-based
HT-1080 [6] = assay: Induction of apoptosis in human HT1080 cells assessed as caspase activation at 0.33 to 2714 nM; type: functional, cell-based; details: TDE = time-dependent effect
HT-1080 [7] = assay: Induction of cell death in human HT1080 cells assessed as viability at 0.1 to 10000 nM after 24 hrs in the presence of caspase inhibitor Boc-D-fmk; type: functional, cell-based
HT-1080 [8] = assay: Inhibition of microtubule polymerization in human HT1080 cells at 272 nM for 4 hrs by immunocytochemistry analysis; type: cell-based
Method in brief: (§2)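 HT-1080 cells were treated, then immunofluorescence-stained for microtubules and scored for loss of the hairlike network. Colchicine- and vinblastine-treated cells served as controls.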

HT-1080 [9] = assay: Induction of apoptosis in human HT1080 cells assessed as caspase activation at 0.33 to 2729 nM; type: functional, cell-based; details: TDE = time-dependent effect
HT-1080 [10] = assay: Induction of apoptosis in human HT1080 cells assessed as caspase activation at 0.81 to 6006 nM; type: functional, cell-based; details: TDE = time-dependent effect
HT-1080 [11] = assay: Inhibition of microtubule polymerization in human HT1080 cells at 250 nM for 4 hrs by immunocytochemistry analysis; type: cell-based; method in brief: as §2
Sus scrofa = organism: Sus scrofa; assay: Stabilization of pig brain microtubule at 5 uM measured every min for 60 mins by spectrophotometry; method in brief: as §1
HT-1080 [12] = assay: Inhibition of microtubule polymerization in human HT1080 cells at 50 nM for 4 hrs by immunocytochemistry analysis; type: cell-based
HT-1080 [13] = details: Homo sapiens, 100 nM

Tubulin (Sus scrofa), sequence (P02550 whole entry, looked up): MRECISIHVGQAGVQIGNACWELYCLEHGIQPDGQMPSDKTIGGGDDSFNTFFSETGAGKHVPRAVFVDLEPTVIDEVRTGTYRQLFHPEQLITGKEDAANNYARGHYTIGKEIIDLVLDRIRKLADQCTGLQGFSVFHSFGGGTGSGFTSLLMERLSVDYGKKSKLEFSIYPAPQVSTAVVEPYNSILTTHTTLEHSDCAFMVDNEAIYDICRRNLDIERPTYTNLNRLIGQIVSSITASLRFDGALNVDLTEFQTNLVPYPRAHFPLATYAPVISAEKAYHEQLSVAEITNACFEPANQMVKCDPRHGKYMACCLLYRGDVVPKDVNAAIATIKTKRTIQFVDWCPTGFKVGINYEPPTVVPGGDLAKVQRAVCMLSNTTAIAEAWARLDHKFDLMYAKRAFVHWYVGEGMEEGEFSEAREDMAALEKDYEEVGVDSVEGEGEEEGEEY
Tubulin (Sus scrofa), sequence (P02554 whole entry, looked up): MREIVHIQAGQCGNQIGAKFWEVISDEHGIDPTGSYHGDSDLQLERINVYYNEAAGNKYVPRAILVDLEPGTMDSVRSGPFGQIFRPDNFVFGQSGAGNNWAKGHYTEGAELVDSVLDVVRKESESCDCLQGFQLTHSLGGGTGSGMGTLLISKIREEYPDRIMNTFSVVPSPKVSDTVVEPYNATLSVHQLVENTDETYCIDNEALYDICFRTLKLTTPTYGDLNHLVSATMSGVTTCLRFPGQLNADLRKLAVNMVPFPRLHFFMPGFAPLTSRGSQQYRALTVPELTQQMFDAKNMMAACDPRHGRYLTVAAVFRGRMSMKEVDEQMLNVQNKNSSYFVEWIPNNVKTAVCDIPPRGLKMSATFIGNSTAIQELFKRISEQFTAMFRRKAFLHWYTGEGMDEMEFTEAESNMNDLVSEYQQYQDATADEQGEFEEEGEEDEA

| Structure (SMILES) | Activity (HT-1080 [1]) | EC50 [2] [nM] | inhibition (Tubulin (Sus scrofa)) | EC50 (HT-1080 [3]) [nM] | Activity (HT-1080 [4]) | Activity (HT-1080 [5]) | EC50 (MCF-10A) [nM] | Activity (HT-1080 [7]) | inhibition (HT-1080 [8]) | Activity (Sus scrofa) | other results |
| --- | --- | --- | --- | --- | --- | --- | --- | --- | --- | --- | --- |
| O=S(=O)(c1ccc(-c2cnc(C3CC3)o2)cc1)N1CCCc2ccccc21 | Dose-dependent effect | < 100 | Active | < 100 | Active | Active | < 100 | Active | Active | – | Activity (HT-1080 [6]): tde |
| CCOc1ccc(C2=Nn3c(nnc3-c3ccccc3OC)SC2)cc1 | Dose-dependent effect | < 100 | – | < 100 | Active | Active | < 100 | Active | Active | – | Activity (HT-1080 [9]): tde |
| COc1ccccc1N1CCN(C(=O)c2cc(=O)c3cc(C)cc(C)c3o2)CC1 | Dose-dependent effect | < 100 | – | < 100 | Active | Active | < 100 | Active | – | Active | Activity (HT-1080 [10]): tde; inhibition (HT-1080 [11]): inactive |
| CC(=O)O[C@H]1C(=O)[C@@]2(C)[C@H]([C@H](OC(=O)c3ccccc3)[C@]3(O)C[C@H](OC(=O)[C@H](O)[C@@H](NC(=O)c4ccccc4)c4ccccc4)C(C)=C1C3(C)C)[C@]1(OC(C)=O)CO[C@@H]1C[C@@H]2O | – | – | – | – | – | – | – | – | – | Active | – |
| COc1cc2c(c(OC)c1OC)-c1ccc(OC)c(=O)cc1[C@@H](NC(C)=O)CC2 | – | – | – | – | – | – | – | – | – | – | inhibition (HT-1080 [12]): Active |
| CC[C@]1(O)C[C@@H]2CN(CCc3c([nH]c4ccccc34)[C@@](C(=O)OC)(c3cc4c(cc3OC)N(C)[C@H]3[C@@](O)(C(=O)OC)[C@H](OC(C)=O)[C@]5(CC)C=CCN6CC[C@]43[C@@H]65)C2)C1 | – | – | Active | – | – | – | – | – | – | – | inhibition (HT-1080 [13]): Active |
